Test results published in ChEMBL document CHEMBL3351932, “Discovery of BI 207524, an indole diamide NS5B thumb pocket 1 inhibitor with improved potency for the potential treatment of chronic hepatitis C virus infection” (J Med Chem, 2014).

assay: Inhibition of HCV full-length NS5B polymerase; set-up: species or system Hepacivirus hominis; details: not given
How it was run: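 Polymerase inhibition with full-length NS5B enzyme in a biochemical assay; IC50 averaged from duplicate measurements, at least two determinations.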

| SMILES | IC50 |
| --- | --- |
| CCCOc1cc(NC(=O)C2(NC(=O)c3ccc4c(C5CCCC5)c(-c5ccccn5)n(C)c4c3)CCC2)ccc1/C=C/C(=O)O | 130 nM |
| CC(C)Oc1cc(NC(=O)C2(NC(=O)c3ccc4c(C5CCCC5)c(-c5ccccn5)n(C)c4c3)CCC2)ccc1/C=C/C(=O)O | 110 nM |
| CC(C)COc1cc(NC(=O)C2(NC(=O)c3ccc4c(C5CCCC5)c(-c5ccccn5)n(C)c4c3)CCC2)ccc1/C=C/C(=O)O | 420 nM |
| Cn1c(-c2ccccn2)c(C2CCCC2)c2ccc(C(=O)NC3(C(=O)Nc4ccc(/C=C/C(=O)O)c(OCC5CC5)c4)CCC3)cc21 | 250 nM |
| Cn1c(-c2ccccn2)c(C2CCCC2)c2ccc(C(=O)NC3(C(=O)Nc4ccc(/C=C/C(=O)O)c(OC5CCC5)c4)CCC3)cc21 | 280 nM |
| COCCOc1cc(NC(=O)C2(NC(=O)c3ccc4c(C5CCCC5)c(-c5ccccn5)n(C)c4c3)CCC2)ccc1/C=C/C(=O)O | 56 nM |
| CCOc1cc(NC(=O)C2(NC(=O)c3ccc4c(C5CCCC5)c(-c5ccccc5)n(C)c4c3)CCC2)ccc1/C=C/C(=O)O | 410 nM |
| CCOc1cc(NC(=O)C2(NC(=O)c3ccc4c(C5CCCC5)c(-c5ccc(Cl)cn5)n(C)c4c3)CCC2)ccc1/C=C/C(=O)O | 330 nM |
| CCOc1cc(NC(=O)C2(NC(=O)c3ccc4c(C5CCCC5)c(-c5cccc(N)n5)n(C)c4c3)CCC2)ccc1/C=C/C(=O)O | 330 nM |
| CCOc1cc(NC(=O)C2(NC(=O)c3ccc4c(C5CCCC5)c(-c5cnccn5)n(C)c4c3)CCC2)ccc1/C=C/C(=O)O | 48 nM |
| CCOc1cc(NC(=O)C2(NC(=O)c3ccc4c(C5CCCC5)c(-c5ncc(Br)cn5)n(C)c4c3)CCC2)ccc1/C=C/C(=O)O | 460 nM |
| CCOc1cc(NC(=O)C2(NC(=O)c3ccc4c(C5CCCC5)c(-c5cnn(C)c5)n(C)c4c3)CCC2)ccc1/C=C/C(=O)O | 190 nM |
| CCOc1cc(NC(=O)C2(NC(=O)c3ccc4c(C5CCCC5)c(-c5nccs5)n(C)c4c3)CCC2)ccc1/C=C/C(=O)O | 150 nM |
| CCOc1cc(NC(=O)C(C)(C)NC(=O)c2ccc3c(C4CCCC4)c(-c4ncc(Cl)cn4)n(C)c3c2)ccc1/C=C/C(=O)O | 27 nM |
| CCOc1cc(NC(=O)C2(NC(=O)c3ccc4c(C5CCCC5)c(-c5ncc(Cl)cn5)n(C)c4c3)CC2)ccc1/C=C/C(=O)O | 380 nM |
| COCCOc1cc(NC(=O)C(C)(C)NC(=O)c2ccc3c(C4CCCC4)c(-c4ncc(Cl)cn4)n(C)c3c2)ccc1/C=C/C(=O)O | 200 nM |

assay: Permeability across apical to basolateral side in human Caco2 cells; type: ADME, cell-based; details: Caco-2, read-out: permeability

| SMILES | Papp A→B |
| --- | --- |
| CCCOc1cc(NC(=O)C2(NC(=O)c3ccc4c(C5CCCC5)c(-c5ccccn5)n(C)c4c3)CCC2)ccc1/C=C/C(=O)O | 19 ×10⁻⁶ cm/s |
| CC(C)Oc1cc(NC(=O)C2(NC(=O)c3ccc4c(C5CCCC5)c(-c5ccccn5)n(C)c4c3)CCC2)ccc1/C=C/C(=O)O | 19 ×10⁻⁶ cm/s |
| CCOc1cc(NC(=O)C2(NC(=O)c3ccc4c(C5CCCC5)c(-c5ccc(Cl)cn5)n(C)c4c3)CCC2)ccc1/C=C/C(=O)O | 18 ×10⁻⁶ cm/s |
| CCOc1cc(NC(=O)C2(NC(=O)c3ccc4c(C5CCCC5)c(-c5cccc(N)n5)n(C)c4c3)CCC2)ccc1/C=C/C(=O)O | 9.4 ×10⁻⁶ cm/s |
| CCOc1cc(NC(=O)C2(NC(=O)c3ccc4c(C5CCCC5)c(-c5ncc(Br)cn5)n(C)c4c3)CCC2)ccc1/C=C/C(=O)O | 13 ×10⁻⁶ cm/s |
| CCOc1cc(NC(=O)C(C)(C)NC(=O)c2ccc3c(C4CCCC4)c(-c4ncc(Cl)cn4)n(C)c3c2)ccc1/C=C/C(=O)O | 24 ×10⁻⁶ cm/s |
| COCCOc1cc(NC(=O)C(C)(C)NC(=O)c2ccc3c(C4CCCC4)c(-c4ncc(Cl)cn4)n(C)c3c2)ccc1/C=C/C(=O)O | 12 ×10⁻⁶ cm/s |

assay: Plasma concentration in rat at 4 mg/kg, po cassette dosing after 1 hr; type: ADME, organism-based; set-up: dose 4 mg/kg, route oral; details: not given
How it was run: (§1)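 Cassette screen: mixture of 4 compounds, each at 4 mg/kg, dosed orally to 2 rats; plasma sampled at 1 h and 2 h, solid-phase extracted and quantified by HPLC-UV or LC/MS against calibration standards in blank plasma (LOQ 7 ng/mL).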

| SMILES | concentration at 1 h |
| --- | --- |
| CCCOc1cc(NC(=O)C2(NC(=O)c3ccc4c(C5CCCC5)c(-c5ccccn5)n(C)c4c3)CCC2)ccc1/C=C/C(=O)O | 400 nM |
| CC(C)Oc1cc(NC(=O)C2(NC(=O)c3ccc4c(C5CCCC5)c(-c5ccccn5)n(C)c4c3)CCC2)ccc1/C=C/C(=O)O | 1300 nM |
| CCOc1cc(NC(=O)C2(NC(=O)c3ccc4c(C5CCCC5)c(-c5ccc(Cl)cn5)n(C)c4c3)CCC2)ccc1/C=C/C(=O)O | 500 nM |
| CCOc1cc(NC(=O)C2(NC(=O)c3ccc4c(C5CCCC5)c(-c5cccc(N)n5)n(C)c4c3)CCC2)ccc1/C=C/C(=O)O | 100 nM |
| CCOc1cc(NC(=O)C2(NC(=O)c3ccc4c(C5CCCC5)c(-c5ncc(Br)cn5)n(C)c4c3)CCC2)ccc1/C=C/C(=O)O | 1800 nM |
| CCOc1cc(NC(=O)C2(NC(=O)c3ccc4c(C5CCCC5)c(-c5cnn(C)c5)n(C)c4c3)CCC2)ccc1/C=C/C(=O)O | 400 nM |
| CCOc1cc(NC(=O)C(C)(C)NC(=O)c2ccc3c(C4CCCC4)c(-c4ncc(Cl)cn4)n(C)c3c2)ccc1/C=C/C(=O)O | 500 nM |
| COCCOc1cc(NC(=O)C(C)(C)NC(=O)c2ccc3c(C4CCCC4)c(-c4ncc(Cl)cn4)n(C)c3c2)ccc1/C=C/C(=O)O | 200 nM |

assay: Half life in rat liver microsomes; type: ADME; details: not given

| SMILES | half-life |
| --- | --- |
| CCOc1cc(NC(=O)C2(NC(=O)c3ccc4c(C5CCCC5)c(-c5ccc(Cl)cn5)n(C)c4c3)CCC2)ccc1/C=C/C(=O)O | 1.73 h |
| CCOc1cc(NC(=O)C2(NC(=O)c3ccc4c(C5CCCC5)c(-c5ncc(Br)cn5)n(C)c4c3)CCC2)ccc1/C=C/C(=O)O | 1.73 h |

assay: Inhibition of Hepatitis C virus genotype 1b Con1 NS5B RNA dependent RNA polymerase activity using Bright-Glo luciferase substrate by cell-based 1b luciferase reporter assay; set-up: species or system Hepatitis C virus (isolate Con1); details: not given
How it was run: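 Cell-based genotype 1b luciferase reporter replicon assay; EC50 determined in duplicate, values averaged over at least two determinations.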

| SMILES | EC50 |
| --- | --- |
| CCCOc1cc(NC(=O)C2(NC(=O)c3ccc4c(C5CCCC5)c(-c5ccccn5)n(C)c4c3)CCC2)ccc1/C=C/C(=O)O | 36 nM |
| CC(C)Oc1cc(NC(=O)C2(NC(=O)c3ccc4c(C5CCCC5)c(-c5ccccn5)n(C)c4c3)CCC2)ccc1/C=C/C(=O)O | 36 nM |
| CC(C)COc1cc(NC(=O)C2(NC(=O)c3ccc4c(C5CCCC5)c(-c5ccccn5)n(C)c4c3)CCC2)ccc1/C=C/C(=O)O | 55 nM |
| Cn1c(-c2ccccn2)c(C2CCCC2)c2ccc(C(=O)NC3(C(=O)Nc4ccc(/C=C/C(=O)O)c(OCC5CC5)c4)CCC3)cc21 | 46 nM |
| Cn1c(-c2ccccn2)c(C2CCCC2)c2ccc(C(=O)NC3(C(=O)Nc4ccc(/C=C/C(=O)O)c(OC5CCC5)c4)CCC3)cc21 | 65 nM |
| COCCOc1cc(NC(=O)C2(NC(=O)c3ccc4c(C5CCCC5)c(-c5ccccn5)n(C)c4c3)CCC2)ccc1/C=C/C(=O)O | 27 nM |
| CCOc1cc(NC(=O)C2(NC(=O)c3ccc4c(C5CCCC5)c(-c5ccccc5)n(C)c4c3)CCC2)ccc1/C=C/C(=O)O | 21 nM |
| CCOc1cc(NC(=O)C2(NC(=O)c3ccc4c(C5CCCC5)c(-c5ccc(Cl)cn5)n(C)c4c3)CCC2)ccc1/C=C/C(=O)O | 26 nM |
| CCOc1cc(NC(=O)C2(NC(=O)c3ccc4c(C5CCCC5)c(-c5cccc(N)n5)n(C)c4c3)CCC2)ccc1/C=C/C(=O)O | 10 nM |
| CCOc1cc(NC(=O)C2(NC(=O)c3ccc4c(C5CCCC5)c(-c5cnccn5)n(C)c4c3)CCC2)ccc1/C=C/C(=O)O | 21 nM |
| CCOc1cc(NC(=O)C2(NC(=O)c3ccc4c(C5CCCC5)c(-c5ncc(Br)cn5)n(C)c4c3)CCC2)ccc1/C=C/C(=O)O | 19 nM |
| CCOc1cc(NC(=O)C2(NC(=O)c3ccc4c(C5CCCC5)c(-c5cnn(C)c5)n(C)c4c3)CCC2)ccc1/C=C/C(=O)O | 12 nM |
| CCOc1cc(NC(=O)C2(NC(=O)c3ccc4c(C5CCCC5)c(-c5nccs5)n(C)c4c3)CCC2)ccc1/C=C/C(=O)O | 12 nM |
| CCOc1cc(NC(=O)C(C)(C)NC(=O)c2ccc3c(C4CCCC4)c(-c4ncc(Cl)cn4)n(C)c3c2)ccc1/C=C/C(=O)O | 8 nM |
| CCOc1cc(NC(=O)C2(NC(=O)c3ccc4c(C5CCCC5)c(-c5ncc(Cl)cn5)n(C)c4c3)CC2)ccc1/C=C/C(=O)O | 34 nM |
| COCCOc1cc(NC(=O)C(C)(C)NC(=O)c2ccc3c(C4CCCC4)c(-c4ncc(Cl)cn4)n(C)c3c2)ccc1/C=C/C(=O)O | 10 nM |

assay: Half life in human liver microsomes; type: ADME; details: not given

| SMILES | half-life |
| --- | --- |
| CCCOc1cc(NC(=O)C2(NC(=O)c3ccc4c(C5CCCC5)c(-c5ccccn5)n(C)c4c3)CCC2)ccc1/C=C/C(=O)O | 2.07 h |
| CC(C)Oc1cc(NC(=O)C2(NC(=O)c3ccc4c(C5CCCC5)c(-c5ccccn5)n(C)c4c3)CCC2)ccc1/C=C/C(=O)O | 1.9 h |
| CC(C)COc1cc(NC(=O)C2(NC(=O)c3ccc4c(C5CCCC5)c(-c5ccccn5)n(C)c4c3)CCC2)ccc1/C=C/C(=O)O | > 5 h |
| Cn1c(-c2ccccn2)c(C2CCCC2)c2ccc(C(=O)NC3(C(=O)Nc4ccc(/C=C/C(=O)O)c(OCC5CC5)c4)CCC3)cc21 | 3.85 h |
| Cn1c(-c2ccccn2)c(C2CCCC2)c2ccc(C(=O)NC3(C(=O)Nc4ccc(/C=C/C(=O)O)c(OC5CCC5)c4)CCC3)cc21 | 0.833 h |
| COCCOc1cc(NC(=O)C2(NC(=O)c3ccc4c(C5CCCC5)c(-c5ccccn5)n(C)c4c3)CCC2)ccc1/C=C/C(=O)O | 1.45 h |
| CCOc1cc(NC(=O)C2(NC(=O)c3ccc4c(C5CCCC5)c(-c5ccc(Cl)cn5)n(C)c4c3)CCC2)ccc1/C=C/C(=O)O | 1.35 h |
| CCOc1cc(NC(=O)C2(NC(=O)c3ccc4c(C5CCCC5)c(-c5cccc(N)n5)n(C)c4c3)CCC2)ccc1/C=C/C(=O)O | 1.3 h |
| CCOc1cc(NC(=O)C2(NC(=O)c3ccc4c(C5CCCC5)c(-c5cnccn5)n(C)c4c3)CCC2)ccc1/C=C/C(=O)O | 0.767 h |
| CCOc1cc(NC(=O)C2(NC(=O)c3ccc4c(C5CCCC5)c(-c5ncc(Br)cn5)n(C)c4c3)CCC2)ccc1/C=C/C(=O)O | 2.57 h |
| CCOc1cc(NC(=O)C2(NC(=O)c3ccc4c(C5CCCC5)c(-c5cnn(C)c5)n(C)c4c3)CCC2)ccc1/C=C/C(=O)O | 0.733 h |
| CCOc1cc(NC(=O)C2(NC(=O)c3ccc4c(C5CCCC5)c(-c5nccs5)n(C)c4c3)CCC2)ccc1/C=C/C(=O)O | 0.6 h |
| CCOc1cc(NC(=O)C2(NC(=O)c3ccc4c(C5CCCC5)c(-c5ncc(Cl)cn5)n(C)c4c3)CC2)ccc1/C=C/C(=O)O | 3.25 h |
| COCCOc1cc(NC(=O)C(C)(C)NC(=O)c2ccc3c(C4CCCC4)c(-c4ncc(Cl)cn4)n(C)c3c2)ccc1/C=C/C(=O)O | 2.15 h |

assay: Plasma concentration in rat at 4 mg/kg, po cassette dosing after 2 hrs; type: ADME, organism-based; set-up: dose 4 mg/kg, route oral; details: not given; how it was run: as §1

| SMILES | concentration at 2 h |
| --- | --- |
| CCCOc1cc(NC(=O)C2(NC(=O)c3ccc4c(C5CCCC5)c(-c5ccccn5)n(C)c4c3)CCC2)ccc1/C=C/C(=O)O | 200 nM |
| CC(C)Oc1cc(NC(=O)C2(NC(=O)c3ccc4c(C5CCCC5)c(-c5ccccn5)n(C)c4c3)CCC2)ccc1/C=C/C(=O)O | 800 nM |
| CCOc1cc(NC(=O)C2(NC(=O)c3ccc4c(C5CCCC5)c(-c5ccc(Cl)cn5)n(C)c4c3)CCC2)ccc1/C=C/C(=O)O | 300 nM |
| CCOc1cc(NC(=O)C2(NC(=O)c3ccc4c(C5CCCC5)c(-c5cccc(N)n5)n(C)c4c3)CCC2)ccc1/C=C/C(=O)O | 100 nM |
| CCOc1cc(NC(=O)C2(NC(=O)c3ccc4c(C5CCCC5)c(-c5ncc(Br)cn5)n(C)c4c3)CCC2)ccc1/C=C/C(=O)O | 2100 nM |
| CCOc1cc(NC(=O)C2(NC(=O)c3ccc4c(C5CCCC5)c(-c5cnn(C)c5)n(C)c4c3)CCC2)ccc1/C=C/C(=O)O | 100 nM |
| CCOc1cc(NC(=O)C(C)(C)NC(=O)c2ccc3c(C4CCCC4)c(-c4ncc(Cl)cn4)n(C)c3c2)ccc1/C=C/C(=O)O | 100 nM |
